Measurements from ChEMBL document CHEMBL1255289, “In vitro antifungal activities of isavuconazole (BAL4815), voriconazole, and fluconazole against 1,007 isolates of zygomycete, Candida, Aspergillus, Fusarium, and Scedosporium species” (2008).
Values after ≈ are worked out from the molar mass of the structure shown.

Legend:
Type in all cases: functional
[1] = system: Aspergillus niger; experiment: Antifungal activity against Aspergillus niger isolates by Etest
In short: (§1)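 Etest on RPMI agar with 2% glucose, swab-inoculated with the microdilution spore or yeast suspension taken before its 50-fold dilution. Plates were incubated at 35°C and read at 48 h. The MIC was the ellipse–scale intercept, raised to the next twofold dilution step.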

[2] = system: Scedosporium apiospermum; experiment: Antifungal activity against Scedosporium apiospermum isolates assessed as lowest compound concentration that produced slight growth or approximately 25% of that of growth control after 24 hrs by CLSI M38-A procedure based assay
[3] = system: Absidia; experiment: Antifungal activity against Absidia isolates assessed as lowest compound concentration that produced slight growth or approximately 25% of that of growth control after 24 hrs by CLSI M38-A procedure based assay
In short: (§2)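 Clinical isolates were kept at –70°C as spore suspensions in sterile water and subcultured on potato dextrose or Sabouraud agar before testing. Broth microdilution used DMSO stocks in trays stored at –70°C, with final drug 0.015–16 µg/ml.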

[4] = system: Lomentospora prolificans; experiment: Antifungal activity against Scedosporium prolificans isolates by Etest; in short: as §1
[5] = system: Rhizopus; experiment: Antifungal activity against Rhizopus isolates assessed as lowest compound concentration that produced slight growth or approximately 25% of that of growth control after 24 hrs by CLSI M38-A procedure based assay
In short: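 Rhizopus isolates tested by CLSI M38-A broth microdilution at final 0.015–16 µg/ml, 35°C, read by eye at 24 h.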

[6] = system: Candida parapsilosis; experiment: Antifungal activity against Candida parapsilosis isolates by Etest; conditions: Lodderomyces parapsilosis; in short: as §1
[7] = system: Absidia; experiment: Antifungal activity against Absidia isolates assessed as lowest compound concentration that produced complete inhibition of microbial growth after 24 hrs by CLSI M38-A procedure based assay
In short: (§3)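 Zygomycete isolates subcultured on potato dextrose or Sabouraud agar, then tested by CLSI M38-A broth microdilution. Drugs were serially diluted in plates at final 0.015–16 µg/ml and incubated at 35°C. Plates were read by eye at 24 h. MIC-0 was the lowest concentration giving complete growth inhibition.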

[8] = system: Scedosporium apiospermum; experiment: Antifungal activity against Scedosporium apiospermum isolates by Etest; in short: as §1
[9] = system: Cunninghamella; experiment: Antifungal activity against Cunninghamella isolates assessed as lowest compound concentration that produced complete inhibition of microbial growth after 24 hrs by CLSI M38-A procedure based assay; in short: as §3
[10] = system: Aspergillus niger; experiment: Antifungal activity against Aspergillus niger isolates after 48 hrs by CLSI M38-A procedure based assay
In short: (§4)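 Aspergillus isolates tested by CLSI M38-A broth microdilution at final 0.015–16 µg/ml and 35°C. Plates were read macroscopically at 48 h. The MIC was the lowest concentration producing complete inhibition of growth (MIC-0).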

[11] = system: Fusarium; experiment: Antifungal activity against Fusarium sp. isolates assessed as lowest compound concentration that produced complete inhibition of microbial growth after 24 hrs by CLSI M38-A procedure based assay
[12] = system: Pichia kudriavzevii; experiment: Antifungal activity against Candida krusei isolates by Etest; in short: as §1
[13] = system: Candida tropicalis; experiment: Antifungal activity against Candida tropicalis isolates after 48 hrs by CLSI M27-A2 procedure based assay
In short: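 Candida isolates tested by CLSI M27-A2 broth microdilution at final 0.015–16 µg/ml, or 0.125–128 µg/ml for the comparator azole. Incubation was at 35°C with a visual read at 48 h. MIC-2 was the lowest concentration giving a prominent turbidity drop, about 50% growth inhibition.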

[14] = system: Scedosporium apiospermum; experiment: Antifungal activity against Scedosporium apiospermum isolates assessed as lowest compound concentration that produced complete inhibition of microbial growth after 24 hrs by CLSI M38-A procedure based assay
[15] = system: Candida albicans; experiment: Antifungal activity against Candida albicans isolates by Etest; in short: as §1
[16] = system: Syncephalastrum; experiment: Antifungal activity against Syncephalastrum isolates by Etest
In short: (§5)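 Etest. The spore inoculum used for microdilution, taken before the 50-fold dilution, was swabbed onto RPMI agar with 2% glucose, strips applied, and plates held at 35°C and read at 24 h. The MIC was where the inhibition ellipse met the strip scale, rounded up to the next twofold dilution.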

[17] = system: Aspergillus sp.; experiment: Antifungal activity against Aspergillus sp. isolates by Etest; in short: as §1
[18] = system: Mucor; experiment: Antifungal activity against Mucor isolates by Etest; in short: as §5
[19] = system: Rhizopus; experiment: Antifungal activity against Rhizopus isolates assessed as lowest compound concentration that produced complete inhibition of microbial growth after 24 hrs by CLSI M38-A procedure based assay; in short: as §3
[20] = system: Aspergillus fumigatus; experiment: Antifungal activity against Aspergillus fumigatus isolates after 48 hrs by CLSI M38-A procedure based assay; in short: as §4
[21] = system: Rhizopus; experiment: Antifungal activity against Rhizopus isolates by Etest; in short: as §5
[22] = system: Nakaseomyces glabratus; experiment: Antifungal activity against Candida glabrata isolates by Etest; in short: as §1
[23] = system: Cunninghamella; experiment: Antifungal activity against Cunninghamella isolates assessed as lowest compound concentration that produced slight growth or approximately 25% of that of growth control after 24 hrs by CLSI M38-A procedure based assay; in short: as §2
[24] = system: Aspergillus terreus; experiment: Antifungal activity against Aspergillus terreus isolates after 48 hrs by CLSI M38-A procedure based assay; in short: as §4

C[C@@H](c1nc(-c2ccc(C#N)cc2)cs1)[C@](O)(Cn1cncn1)c1cc(F)ccc1F [ISAVUCONAZOLE]
MIC90 [1]: 0.75 µg/mL (≈ 1.71 µM) | MIC50 [2]: 1 µg/mL (≈ 2.29 µM) | MIC90 [2]: 2 µg/mL (≈ 4.57 µM) | MIC [3]: 0.5 µg/mL (≈ 1.14 µM) | MIC50 [4]: > 32 µg/mL | MIC90 [4]: > 32 µg/mL | MIC [5]: 0.5 µg/mL (≈ 1.14 µM) | MIC50 [5]: 0.5 µg/mL (≈ 1.14 µM) | MIC90 [5]: 4 µg/mL (≈ 9.14 µM) | MIC50 [6]: 0.004 µg/mL (≈ 0.00914 µM) | MIC90 [6]: 0.023 µg/mL (≈ 0.0526 µM) | MFC [7]: 4 µg/mL (≈ 9.14 µM) | MIC [7]: 1 µg/mL (≈ 2.29 µM) | MIC [8]: > 32 µg/mL | MFC [9]: 16 µg/mL (≈ 36.6 µM) | MIC [9]: 2 µg/mL (≈ 4.57 µM) | MFC50 [10]: 1 µg/mL (≈ 2.29 µM) | MFC90 [10]: 2 µg/mL (≈ 4.57 µM) | MFC ([10]; Aspergillus niger, 48 h): 0.25 µg/mL (≈ 0.571 µM) | MIC50 ([10]; Aspergillus niger, 48 h): 1 µg/mL (≈ 2.29 µM) | MIC90 ([10]; Aspergillus niger, 48 h): 2 µg/mL (≈ 4.57 µM) | MFC50 [11]: >16 µg/mL | MFC ([11]; Fusarium, 24 h): 4 µg/mL (≈ 9.14 µM) | MIC50 ([11]; Fusarium, 24 h): 16 µg/mL (≈ 36.6 µM) | MIC90 ([11]; Fusarium, 24 h): > 16 µg/mL | MIC [12]: 0.012 µg/mL (≈ 0.0274 µM) | MFC50 [13]: >16 µg/mL | MFC90 [13]: >16 µg/mL | MFC ([13]; Candida tropicalis, 48 h): 2 µg/mL (≈ 4.57 µM) | MIC ([13]; Candida tropicalis, 48 h): < 0.015 µg/mL | MIC50 ([13]; Candida tropicalis, 48 h): < 0.015 µg/mL | MIC90 ([13]; Candida tropicalis, 48 h): 0.06 µg/mL (≈ 0.137 µM) | MFC50 [14]: 8 µg/mL (≈ 18.3 µM) | MFC90 [14]: >16 µg/mL | MFC ([14]; Scedosporium apiospermum, 24 h): 2 µg/mL (≈ 4.57 µM) | MIC50 ([14]; Scedosporium apiospermum, 24 h): 4 µg/mL (≈ 9.14 µM) | MIC90 ([14]; Scedosporium apiospermum, 24 h): 4 µg/mL (≈ 9.14 µM) | MIC50 [15]: 0.004 µg/mL (≈ 0.00914 µM) | MIC90 [15]: 0.015 µg/mL (≈ 0.0343 µM) | MIC [16]: 0.25 µg/mL (≈ 0.571 µM) | MIC [17]: 0.02 µg/mL (≈ 0.0457 µM) | MIC [18]: 0.19 µg/mL (≈ 0.434 µM) | MIC50 [18]: 2 µg/mL (≈ 4.57 µM) | MIC90 [18]: > 32 µg/mL | MFC50 [19]: 4 µg/mL (≈ 9.14 µM) | MFC90 [19]: >16 µg/mL | MFC ([19]; Rhizopus, 24 h): 1 µg/mL (≈ 2.29 µM) | MIC ([19]; Rhizopus, 24 h): 1 µg/mL (≈ 2.29 µM) | MIC50 ([19]; Rhizopus, 24 h): 1 µg/mL (≈ 2.29 µM) | MIC90 ([19]; Rhizopus, 24 h): 16 µg/mL (≈ 36.6 µM) | MFC50 [20]: 1 µg/mL (≈ 2.29 µM) | MFC90 [20]: 1 µg/mL (≈ 2.29 µM) | MFC ([20]; Aspergillus fumigatus, 48 h): 0.125 µg/mL (≈ 0.286 µM) | MIC50 ([20]; Aspergillus fumigatus, 48 h): 1 µg/mL (≈ 2.29 µM) | MIC90 ([20]; Aspergillus fumigatus, 48 h): 1 µg/mL (≈ 2.29 µM) | MIC50 [21]: 1 µg/mL (≈ 2.29 µM) | MIC90 [21]: > 32 µg/mL | MIC50 [22]: 0.094 µg/mL (≈ 0.215 µM) | MIC90 [22]: 0.38 µg/mL (≈ 0.869 µM) | MIC [23]: 0.5 µg/mL (≈ 1.14 µM) | MFC50 [24]: 1 µg/mL (≈ 2.29 µM) | MFC90 [24]: 1 µg/mL (≈ 2.29 µM) | MFC ([24]; Aspergillus terreus, 48 h): 0.25 µg/mL (≈ 0.571 µM) | MIC50 ([24]; Aspergillus terreus, 48 h): 1 µg/mL (≈ 2.29 µM) | MIC90 ([24]; Aspergillus terreus, 48 h): 1 µg/mL (≈ 2.29 µM)
